Data on 23 compounds can be found in ChEMBL document CHEMBL1671828 (ACS Med Chem Lett, 2011).

pKi: −log10 of the molar value. Active and inactive are the calls of the source. The calls are words filed in the database; no cut-off is given here.

Experiment [1] concerns the target Transporter (Rattus norvegicus) (UniProt Q63380). Nature of the experiment: Displacement of [3H]nisoxetine from NET in Sprague-Dawley rat brain membranes at 10 uM. The format is cell membranes. The conditions noted are these: Membrane. On the technique in general: Displacement assays read how much labelled ligand stays bound in the presence of the test substance.

The target in experiment [2] is Sodium-dependent serotonin transporter (Rattus norvegicus) (UniProt P31652). Nature of the experiment: Displacement of [3H]citalopram from SERT in Sprague-Dawley rat brain membranes at 10 uM. It counts as cell membranes. The conditions noted are these: Membrane.
Sodium-dependent serotonin transporter (Rattus norvegicus), sequence (P31652 whole entry): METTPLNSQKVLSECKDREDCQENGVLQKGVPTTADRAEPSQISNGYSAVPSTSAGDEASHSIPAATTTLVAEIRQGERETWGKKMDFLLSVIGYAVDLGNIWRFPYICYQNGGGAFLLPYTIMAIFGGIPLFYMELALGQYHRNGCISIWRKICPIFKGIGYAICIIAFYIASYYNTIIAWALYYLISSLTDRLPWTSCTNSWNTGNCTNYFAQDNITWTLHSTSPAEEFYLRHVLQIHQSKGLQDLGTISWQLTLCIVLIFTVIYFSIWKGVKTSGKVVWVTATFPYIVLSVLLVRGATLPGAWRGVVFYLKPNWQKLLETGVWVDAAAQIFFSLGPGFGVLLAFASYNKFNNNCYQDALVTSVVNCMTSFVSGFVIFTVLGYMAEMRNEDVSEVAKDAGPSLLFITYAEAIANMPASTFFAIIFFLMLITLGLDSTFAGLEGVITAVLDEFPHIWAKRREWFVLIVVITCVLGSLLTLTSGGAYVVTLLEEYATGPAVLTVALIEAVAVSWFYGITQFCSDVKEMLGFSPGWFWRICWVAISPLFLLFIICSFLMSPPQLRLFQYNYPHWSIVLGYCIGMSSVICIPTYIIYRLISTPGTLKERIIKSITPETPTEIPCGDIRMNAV
For experiment [3], the target named is Sodium-dependent dopamine transporter (Rattus norvegicus, UniProt P23977). The format is cell membranes, Sprague-Dawley, Brain, Membrane.
Sodium-dependent dopamine transporter, sequence (P23977 whole entry): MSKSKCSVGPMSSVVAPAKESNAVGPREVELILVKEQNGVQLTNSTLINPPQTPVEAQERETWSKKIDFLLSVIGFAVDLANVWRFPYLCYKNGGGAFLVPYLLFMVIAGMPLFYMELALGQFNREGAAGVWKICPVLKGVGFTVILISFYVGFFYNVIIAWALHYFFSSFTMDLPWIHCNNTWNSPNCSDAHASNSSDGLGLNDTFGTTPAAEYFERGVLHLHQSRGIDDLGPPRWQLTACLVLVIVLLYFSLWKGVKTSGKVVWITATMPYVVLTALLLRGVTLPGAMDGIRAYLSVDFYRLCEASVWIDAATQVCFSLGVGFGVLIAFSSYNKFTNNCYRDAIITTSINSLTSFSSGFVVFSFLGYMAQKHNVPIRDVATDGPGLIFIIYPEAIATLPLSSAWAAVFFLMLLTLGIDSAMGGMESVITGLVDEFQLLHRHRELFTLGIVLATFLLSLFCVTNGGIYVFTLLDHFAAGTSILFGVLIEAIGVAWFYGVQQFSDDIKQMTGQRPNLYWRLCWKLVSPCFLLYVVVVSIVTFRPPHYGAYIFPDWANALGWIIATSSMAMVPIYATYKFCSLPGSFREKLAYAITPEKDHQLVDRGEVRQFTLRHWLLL
Experiment [4] deals with Sodium-dependent serotonin transporter (Rattus norvegicus, UniProt P31652). Put plainly: Displacement of [3H]citalopram from SERT in Sprague-Dawley rat brain membranes. It counts as cell membranes, Membrane.
Sodium-dependent serotonin transporter, sequence (P31652 whole entry): as the sequence (P31652 whole entry) above
For the next experiment, the target named is Transporter (Rattus norvegicus, UniProt Q63380). Put plainly: Displacement of [3H]nisoxetine from NET in Sprague-Dawley rat brain membranes. It counts as cell membranes, Membrane.
Transporter, sequence (Q63380 whole entry): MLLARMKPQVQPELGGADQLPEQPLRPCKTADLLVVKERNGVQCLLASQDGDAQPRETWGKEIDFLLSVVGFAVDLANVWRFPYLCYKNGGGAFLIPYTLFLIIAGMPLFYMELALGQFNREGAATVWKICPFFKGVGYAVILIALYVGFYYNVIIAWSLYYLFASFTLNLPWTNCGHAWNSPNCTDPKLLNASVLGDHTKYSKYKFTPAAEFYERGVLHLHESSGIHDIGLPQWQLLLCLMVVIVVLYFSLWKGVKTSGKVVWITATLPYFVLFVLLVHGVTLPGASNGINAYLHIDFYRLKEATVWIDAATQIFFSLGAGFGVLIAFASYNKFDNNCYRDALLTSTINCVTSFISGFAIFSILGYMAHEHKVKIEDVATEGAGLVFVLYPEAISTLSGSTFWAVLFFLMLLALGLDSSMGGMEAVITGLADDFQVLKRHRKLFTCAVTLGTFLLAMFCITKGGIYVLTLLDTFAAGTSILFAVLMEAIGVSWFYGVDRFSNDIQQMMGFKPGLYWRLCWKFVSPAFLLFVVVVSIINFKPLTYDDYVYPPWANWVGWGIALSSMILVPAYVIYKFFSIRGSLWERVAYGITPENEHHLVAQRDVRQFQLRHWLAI
The subject of another experiment is Mus musculus. Put plainly: Increase in horizontal locomotor activity in mouse measured after 30 mins post 4 hrs drug administration. It counts as functional, organism-based. In outline: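 Mice; horizontal locomotor activity counts per min recorded over the first 30 min of each of the 4 h after drug injection. Several doses (mg/kg) were tested to give dose-effect curves. Each point is the average of six mice.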

The target of experiment [5] is Sodium-dependent dopamine transporter (Rattus norvegicus) (UniProt P23977). Nature of the experiment: Inhibition of [3H]dopamine uptake at DAT in Sprague-Dawley rat brain membranes at 10 uM. It counts as cell membranes. The conditions noted are these: Membrane.
Sodium-dependent dopamine transporter (Rattus norvegicus), sequence (P23977 whole entry): as the sequence (P23977 whole entry) above

Transporter (Rattus norvegicus), sequence (Q63380 as listed by the source): as the sequence (Q63380 whole entry) above

The pKi is the Ki on a negative log10 scale, so that one unit is a factor of ten. As for `NC(=O)CSC(c1ccc(F)cc1)c1ccc(F)cc1`, the inhibition entry in experiment [1] and in experiment [2] was “inactive” throughout. Besides, in experiment [3], the pKi is 5.80.

With `NC(=O)CSC(c1ccc(Cl)cc1)c1ccc(Cl)cc1`, the results for the negative-log Ki (pKi) in experiment [4] and in experiment [3] were 4.90 and 5.65, respectively.

In the case of `NC(=O)CSC(c1ccc(Br)cc1)c1ccc(Br)cc1`, the pKi at Transporter was 4.11; in experiment [4] it was 5.66; in experiment [3], 5.71.

As for `CN(C)C(=O)CSC(c1ccccc1)c1ccccc1`, the inhibition result in experiment [1] and in experiment [2] was “inactive” each time. For the same compound, the pKi in experiment [3] is 4.78.

As to `CN(C)C(=O)CSC(c1ccc(F)cc1)c1ccc(F)cc1`, the results for the pKi in experiment [4] and in experiment [3] were 4.59 and 5.02, respectively. Further, in experiment [1], the inhibition entry was “inactive”.

Take `CN(C)C(=O)CSC(c1ccc(Cl)cc1)c1ccc(Cl)cc1`: the pKi at Transporter was 4.37; in experiment [4] it was 5.22; in experiment [3], 5.35.

Consider `CN(C)C(=O)CSC(c1ccc(Br)cc1)c1ccc(Br)cc1`, for which the pKi on Transporter is 4.72; in experiment [4] it was 5.49; in experiment [3] it was 5.61.

For the compound `NC(=O)C[S@+]([O-])C(c1ccccc1)c1ccccc1`, in the experiment with Mus musculus, the Activity result was “Dose-dependent effect”. Also, the inhibition result in experiment [1] and in experiment [2] was “inactive” throughout.

For the compound `NC(=O)C[S@@+]([O-])C(c1ccccc1)c1ccccc1`, the Activity result in the experiment on Mus musculus was “Dose-dependent effect”. The inhibition entry in experiment [1] and in experiment [2] was “inactive” each time.

In the case of `NC(=O)C[S+]([O-])C(c1ccc(F)cc1)c1ccc(F)cc1` (racemic), the inhibition entry in experiment [1] and in experiment [2] was “inactive” throughout. The compound further had a pKi in experiment [3] of 5.66.

For `NC(=O)C[S+]([O-])C(c1ccc(Cl)cc1)c1ccc(Cl)cc1` (racemic), the Activity result with Mus musculus is “Dose-dependent effect”. This compound also had a negative-log Ki (pKi) in experiment [4] of 4.41. The inhibition entry in experiment [1] is “inactive”.

With `NC(=O)C[S+]([O-])C(c1ccc(Br)cc1)c1ccc(Br)cc1` (racemic), the pKi is 4.97 in experiment [4] and 6.22 in experiment [3]. The inhibition result in experiment [1] was “inactive”.

`CN(C)C(=O)C[S+]([O-])C(c1ccc(F)cc1)c1ccc(F)cc1` (racemic) had a pKi in experiment [4] of 4.79. Further, the inhibition result in experiment [1] and in experiment [5] was “inactive” in each case.

`CN(C)C(=O)C[S+]([O-])C(c1ccc(Cl)cc1)c1ccc(Cl)cc1` (racemic): the pKi in experiment [4] is 4.65; in experiment [3], 4.46. Further, the inhibition result in experiment [1] was “inactive”.

Turning to `CN(C)C(=O)C[S+]([O-])C(c1ccc(Br)cc1)c1ccc(Br)cc1` (racemic), the negative logarithm of the Ki (pKi) is 4.85 in experiment [4] and 4.67 in experiment [3]. Further, the inhibition result in experiment [1] is “inactive”.

`CNC(=O)C[S+]([O-])C(c1ccc(Cl)cc1)c1ccc(Cl)cc1` (racemic): the inhibition entry in experiment [1] and in experiment [2] was “inactive” throughout. Also, the pKi in experiment [3] is 5.61.

As for `CNC(=O)C[S+]([O-])C(c1ccc(Br)cc1)c1ccc(Br)cc1` (racemic), the negative logarithm of the Ki (pKi) was 4.48 in experiment [4] and 5.78 in experiment [3]. The inhibition result in experiment [1] was “inactive”.

With `O=C(C[S+]([O-])C(c1ccccc1)c1ccccc1)NCCCc1ccccc1` (racemic), the inhibition entry in experiment [1] and in experiment [2] was “inactive” throughout. In experiment [3], this compound had a pKi of 5.58.

Regarding `CN(C)CC[S+]([O-])C(c1ccccc1)c1ccccc1` (racemic), the pKi in experiment [4] was 4.34. Also, the inhibition result in experiment [1] and in experiment [5] was “inactive” each time.

`CN(C)CC[S+]([O-])C(c1ccc(Cl)cc1)c1ccc(Cl)cc1` (racemic): the pKi on Transporter was 4.44; in experiment [4], 6.39; in experiment [3] it was 5.54.

For `CN(C)C(=O)C[S+]([O-])C(c1ccccc1)c1ccccc1` (racemic), the inhibition entry in experiment [1], in experiment [2] and in experiment [5] was “inactive” each time.

For `NC(=O)C[S+]([O-])C(c1ccccc1)c1ccccc1` (racemic), in the experiment on Mus musculus, the Activity entry was “Dose-dependent effect”. Also, the inhibition result in experiment [1] and in experiment [2] was “inactive” throughout.

As for `[O-][S+](CCN1CCOCC1)C(c1ccccc1)c1ccccc1` (racemic), the inhibition entry in experiment [1], in experiment [2] and in experiment [5] was “inactive” throughout.
